Test results published in ChEMBL document CHEMBL4699485, “Discovery and Development of SPR519 as a Potent, Selective, and Orally Bioavailable Inhibitor of PI3Kα and mTOR Kinases for the Treatment of Solid Tumors” (J Med Chem, 2020).
Calls of active or inactive are those of the source. The rule behind the calls is not given here.

Assays:
A2780 = assay: Antiproliferative activity against human A2780 cells after 48 hrs by MTT assay; type: functional, cell-based; settings: A2780, 48 h
Outline: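 A2780 cells grown in DMEM with 10% FBS, L-glutamine and antibiotics, seeded at 10000 cells/well and allowed to adhere overnight. Treated 48 h across 20 µM–0.001 µM. MTT (5 mg/mL in PBS) added for 4 h, formazan dissolved in DMSO, absorbance read at 550 nm. % inhibition fit to a four-parameter log inhibitor vs response curve.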

[1] = molecular target: PI3-kinase p110-alpha/p85-alpha (Homo sapiens, UniProt P42336); assay: Inhibition of recombinant human full-length N-terminal His-tagged p110 alpha/p85 alpha expressed in baculovirus expression system using PIP2 as substrate preincubated for 15 mins followed by substrate addition and measured after 60 mins by ADP HiLyte 647 tracer bound ADP2 antibody-Tb conjugate based HTRF assay
PI3-kinase p110-alpha/p85-alpha, sequence (P27986 whole entry): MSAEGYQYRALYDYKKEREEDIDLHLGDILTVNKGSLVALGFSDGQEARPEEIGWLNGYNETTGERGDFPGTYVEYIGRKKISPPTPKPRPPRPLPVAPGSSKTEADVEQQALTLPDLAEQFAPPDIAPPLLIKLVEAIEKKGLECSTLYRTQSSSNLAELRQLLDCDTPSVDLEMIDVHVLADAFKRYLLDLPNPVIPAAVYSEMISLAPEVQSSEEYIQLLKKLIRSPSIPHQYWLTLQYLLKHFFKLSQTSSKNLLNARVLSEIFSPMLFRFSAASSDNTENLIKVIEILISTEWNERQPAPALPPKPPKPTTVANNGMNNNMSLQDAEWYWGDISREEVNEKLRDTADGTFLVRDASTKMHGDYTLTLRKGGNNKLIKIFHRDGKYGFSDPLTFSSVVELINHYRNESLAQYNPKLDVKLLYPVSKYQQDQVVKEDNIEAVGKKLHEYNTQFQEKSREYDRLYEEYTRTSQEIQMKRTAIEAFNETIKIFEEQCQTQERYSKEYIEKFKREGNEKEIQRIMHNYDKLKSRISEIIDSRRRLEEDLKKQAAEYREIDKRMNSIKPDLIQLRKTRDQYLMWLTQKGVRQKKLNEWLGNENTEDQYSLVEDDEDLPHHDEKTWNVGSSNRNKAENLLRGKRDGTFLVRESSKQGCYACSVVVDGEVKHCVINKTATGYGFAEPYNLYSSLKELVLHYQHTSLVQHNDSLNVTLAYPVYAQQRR
PI3-kinase p110-alpha/p85-alpha, sequence (P42336 whole entry): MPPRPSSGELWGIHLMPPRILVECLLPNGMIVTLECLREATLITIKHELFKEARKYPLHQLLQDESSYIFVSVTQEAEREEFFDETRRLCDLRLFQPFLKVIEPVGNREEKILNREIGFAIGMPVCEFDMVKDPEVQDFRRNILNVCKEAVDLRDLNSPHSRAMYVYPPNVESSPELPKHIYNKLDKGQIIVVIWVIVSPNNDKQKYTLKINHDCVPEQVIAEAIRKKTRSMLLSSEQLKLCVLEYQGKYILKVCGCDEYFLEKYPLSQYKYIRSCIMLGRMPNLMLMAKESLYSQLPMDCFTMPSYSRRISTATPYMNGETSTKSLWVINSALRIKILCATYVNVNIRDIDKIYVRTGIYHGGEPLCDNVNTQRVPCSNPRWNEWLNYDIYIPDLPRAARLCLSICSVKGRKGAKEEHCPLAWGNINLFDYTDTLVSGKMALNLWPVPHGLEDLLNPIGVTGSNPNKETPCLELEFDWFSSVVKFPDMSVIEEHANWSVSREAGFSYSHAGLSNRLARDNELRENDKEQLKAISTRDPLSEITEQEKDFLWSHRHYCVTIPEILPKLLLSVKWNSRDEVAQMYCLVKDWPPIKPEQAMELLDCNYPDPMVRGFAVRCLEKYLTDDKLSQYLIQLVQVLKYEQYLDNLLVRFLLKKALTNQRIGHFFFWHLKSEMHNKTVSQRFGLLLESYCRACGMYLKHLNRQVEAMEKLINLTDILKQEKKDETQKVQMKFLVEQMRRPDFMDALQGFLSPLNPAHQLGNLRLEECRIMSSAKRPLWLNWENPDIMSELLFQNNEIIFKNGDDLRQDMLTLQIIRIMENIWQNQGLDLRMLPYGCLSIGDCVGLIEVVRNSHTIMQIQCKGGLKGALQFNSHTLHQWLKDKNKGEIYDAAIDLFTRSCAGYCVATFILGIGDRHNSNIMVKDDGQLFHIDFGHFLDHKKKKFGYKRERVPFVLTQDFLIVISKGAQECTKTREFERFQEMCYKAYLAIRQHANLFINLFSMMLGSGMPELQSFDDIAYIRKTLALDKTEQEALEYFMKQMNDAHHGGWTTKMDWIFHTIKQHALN
Outline: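 PI3Kα at 150 ng/mL (diluted stock) in 50 mM HEPES pH 7.4, 3 mM MgCl2, 2 mM DTT, 0.05% CHAPS, 50 mM NaCl, 1 mM EGTA. Compound tested over 10–0.001 µM. Final reaction held 50 µM PIP2 and 1 µM ATP. Detection mix added for 1 h, then 665/615 nm ratio read. % inhibition versus concentration fitted by four-parameter nonlinear regression to give IC50.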

[2] = Drug uptake in Swiss mouse plasma at 10 mg/kg, po via gavage by LC-MS/MS analysis; type: ADME, organism-based; settings: in vivo
Outline: (§1)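 Female Swiss mice (n=3/group), fasted overnight, given single oral gavage dose in 0.5% CMC/0.5% Tween 80 (10 mL/kg) at 1, 3 or 10 mg/kg. Serial blood sampling at 0.16–8 h into heparinized tubes. Plasma extracted with acetonitrile containing verapamil internal standard and quantified by LC-MS/MS. Cmax, Tmax, AUC and t1/2 derived from the concentration–time profile.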

[3] = molecular target: Serine/threonine-protein kinase mTOR (Homo sapiens, UniProt P42345); assay: Inhibition of recombinant human GST-tagged mTOR catalytic domain (1360 to 2549 residues) expressed in baculovirus expression system using GFP-4E-BP1 as substrate preincubated for 15 mins followed by substrate addition and measured after 60 mins by TR-FRET assay
Outline: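 Recombinant mTOR (FRAP1) was preincubated 15 min with serially diluted compound (10 µM–0.0005 µM, DMSO) in kinase buffer, 10 µL reaction. GFP-4E-BP1 (400 nM final) and ATP (8 µM final) were added and the reaction ran 1 h at RT. Quench buffer with Tb-anti-p4E-BP1 (pThr46) was added for 1 h at RT. TR-FRET 520/486 nm ratio was fitted by four-parameter sigmoidal regression.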

[4] = Metabolic stability in human liver microsomes assessed as parent compound remaining at 10 uM remaining after 120 mins in presence of NADPH by HPLC analysis; type: ADME, Microsome; settings: read-out: Stabilty
Outline: (§2)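 Compound at 10 µM was incubated with 0.5 mg/mL liver microsomes and 1 mM NADPH (final). Samples were taken at 0, 15, 30, 60 and 120 min and stopped with acetonitrile, then centrifuged and the supernatant analysed by HPLC. Percent parent remaining was set relative to the 0 min peak area (100%).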

[5] = AUC in Swiss mouse at 3 mg/kg, po via gavage by LC-MS/MS analysis; type: ADME, organism-based; parameters: dose 3 mg/kg; settings: in vivo; outline: as §1
PC-3 = assay: Antiproliferative activity against human PC-3 cells after 48 hrs by MTT assay; type: functional, cell-based; settings: PC-3, 48 h
Outline: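 PC3 cells grown in RPMI 1640 with 10% FBS and 1% penicillin/streptomycin at 37 °C, 5% CO2, seeded at 10000 cells/well. Treated 48 h across 20 µM–0.001 µM. MTT (5 mg/mL in PBS) added for 4 h, then DMSO solubilization and absorbance at 550 nm. Four-parameter nonlinear fit of % inhibition.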

[6] = Metabolic stability in mouse liver microsomes assessed as parent compound remaining at 10 uM remaining after 120 mins in presence of NADPH by HPLC analysis; type: ADME, Microsome; settings: read-out: Stabilty; outline: as §2
SK-OV-3 = assay: Antiproliferative activity against human SK-OV-3 cells after 48 hrs by MTT assay; type: functional, cell-based; settings: SK-OV-3, 48 h
Outline: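 SK-OV-3 cells grown in McCoy's 5a with 10% FBS, 100 U/mL penicillin and 100 µg/mL streptomycin at 37 °C, 5% CO2, seeded at 10000 cells/well. Treated 48 h across 20 µM–0.001 µM. MTT (5 mg/mL in PBS) added for 4 h, DMSO solubilization, absorbance read at 550 nm. Four-parameter curve fit of % inhibition.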

[7] = Metabolic stability in dog liver microsomes assessed as parent compound remaining at 10 uM remaining after 120 mins in presence of NADPH by HPLC analysis; type: ADME, Canis lupus familiaris, Microsome; settings: read-out: Stabilty; outline: as §2
[8] = molecular target: T1, Voltage-gated inwardly rectifying potassium channel KCNH2 (Homo sapiens, UniProt Q12809); assay: Inhibition of human ERG channel trafficking expressed in mammalian expression system at 1 to 30 uM by HERG-Lite assay; settings: dose 1-30 µM
T1 sequence (Q12809 whole entry): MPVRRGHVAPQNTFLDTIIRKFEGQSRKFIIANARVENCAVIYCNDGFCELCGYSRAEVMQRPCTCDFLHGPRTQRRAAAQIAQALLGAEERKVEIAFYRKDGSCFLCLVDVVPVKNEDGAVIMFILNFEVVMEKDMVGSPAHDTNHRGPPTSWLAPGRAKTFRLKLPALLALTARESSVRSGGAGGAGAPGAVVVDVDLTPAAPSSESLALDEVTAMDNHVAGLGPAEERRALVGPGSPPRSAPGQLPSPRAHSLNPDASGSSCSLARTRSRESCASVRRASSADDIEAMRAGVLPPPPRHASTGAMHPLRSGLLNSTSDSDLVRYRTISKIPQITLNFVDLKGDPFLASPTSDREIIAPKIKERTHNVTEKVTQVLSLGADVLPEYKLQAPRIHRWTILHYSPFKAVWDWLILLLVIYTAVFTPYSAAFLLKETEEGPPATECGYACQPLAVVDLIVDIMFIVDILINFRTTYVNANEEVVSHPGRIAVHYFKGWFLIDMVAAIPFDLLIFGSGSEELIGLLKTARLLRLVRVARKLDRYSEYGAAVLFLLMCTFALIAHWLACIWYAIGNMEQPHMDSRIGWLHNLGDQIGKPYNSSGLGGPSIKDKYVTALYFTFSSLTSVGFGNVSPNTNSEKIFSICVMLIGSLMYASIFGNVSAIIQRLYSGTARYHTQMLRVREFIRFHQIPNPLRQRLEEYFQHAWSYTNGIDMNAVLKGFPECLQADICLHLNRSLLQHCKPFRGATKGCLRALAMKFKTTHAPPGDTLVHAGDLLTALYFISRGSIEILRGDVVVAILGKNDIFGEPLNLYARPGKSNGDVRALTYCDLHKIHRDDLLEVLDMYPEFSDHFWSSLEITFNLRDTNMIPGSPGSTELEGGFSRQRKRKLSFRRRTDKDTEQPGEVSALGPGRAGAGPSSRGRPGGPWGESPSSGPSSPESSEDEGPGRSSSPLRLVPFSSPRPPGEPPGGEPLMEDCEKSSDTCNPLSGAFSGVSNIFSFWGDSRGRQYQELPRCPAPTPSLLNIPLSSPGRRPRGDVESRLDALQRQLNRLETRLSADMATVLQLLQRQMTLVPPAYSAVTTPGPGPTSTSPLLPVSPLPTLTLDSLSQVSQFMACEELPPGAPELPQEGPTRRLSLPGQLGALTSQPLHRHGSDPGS
Outline: (§3)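 HERG-lite assay scoring both channel blocking and trafficking inhibition, with test compound at 1, 10 and 30 µM. Geldanamycin (1 µM) served as the trafficking-inhibition reference and astemizole as the standard hERG binder.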

[9] = molecular target: T1, Voltage-gated inwardly rectifying potassium channel KCNH2; assay: Inhibition of human ERG by patch-clamp assay
Cytochrome P450 2D6 = Cytochrome P450 2D6 (Homo sapiens, UniProt P10635); assay: Inhibition of CYP2D6 in human liver microsomes using isoform-specific probe substrates preincubated for 5 mins followed by NADPH addition by LC-MS/MS analysis; type: ADME
Cytochrome P450 2D6, sequence (P10635 whole entry, canonical isoform): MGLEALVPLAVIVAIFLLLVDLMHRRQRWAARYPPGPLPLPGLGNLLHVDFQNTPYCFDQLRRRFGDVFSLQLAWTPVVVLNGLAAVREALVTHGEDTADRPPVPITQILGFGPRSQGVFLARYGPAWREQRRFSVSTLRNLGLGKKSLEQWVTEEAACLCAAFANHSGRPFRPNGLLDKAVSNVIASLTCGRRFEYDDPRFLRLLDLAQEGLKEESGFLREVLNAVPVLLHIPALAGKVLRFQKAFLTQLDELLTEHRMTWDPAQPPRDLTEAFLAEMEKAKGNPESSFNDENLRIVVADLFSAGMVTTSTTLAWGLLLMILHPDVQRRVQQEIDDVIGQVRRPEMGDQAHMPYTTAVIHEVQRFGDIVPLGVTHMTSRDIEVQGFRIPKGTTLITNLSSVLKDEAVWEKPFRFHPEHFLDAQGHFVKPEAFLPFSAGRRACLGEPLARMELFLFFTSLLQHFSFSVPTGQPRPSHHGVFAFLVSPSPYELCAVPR
Outline: (§4)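 Human liver microsomes premixed with buffer and a CYP-specific FDA-recommended probe substrate, then spiked with inhibitor, in duplicate. After 5 min preincubation at 37 °C, reaction started with NADPH and run at 37 °C for a set time, then quenched. Metabolite formation quantified by HPLC/LC-MS/MS to derive the concentration giving 50% inhibition.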

[10] = Tmax in Swiss mouse at 3 mg/kg, po via gavage by LC-MS/MS analysis; type: ADME, organism-based; settings: in vivo
Outline: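 Female Swiss mice (n=3/group) were fasted overnight, then gavaged with compound in 0.5% CMC/0.5% Tween 80 at 10 mL/kg. Serial blood samples at 0.16, 0.5, 1, 2, 4, 6 and 8 h were taken into heparinized tubes and spun to plasma. Plasma was extracted with acetonitrile containing verapamil (400 ng/mL) and quantified by LC-MS/MS against plasma calibration curves. Tmax was derived from the concentration–time profile.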

[11] = Cmax in Swiss mouse at 3 mg/kg, po via gavage by LC-MS/MS analysis; type: ADME, organism-based; parameters: route oral, dose 3 mg/kg; settings: in vivo; outline: as §1
[12] = Elimination half life in Swiss mouse at 3 mg/kg, po via gavage by LC-MS/MS analysis; type: ADME, organism-based; settings: in vivo, read-out: beta t1/2 (converted); outline: as §1
Cytochrome P450 2C19 = Cytochrome P450 2C19 (Homo sapiens, UniProt P33261); assay: Inhibition of CYP2C19 in human liver microsomes using isoform-specific probe substrates preincubated for 5 mins followed by NADPH addition by LC-MS/MS analysis; type: ADME; outline: as §4
Cytochrome P450 2C19, sequence (P33261 whole entry, canonical isoform): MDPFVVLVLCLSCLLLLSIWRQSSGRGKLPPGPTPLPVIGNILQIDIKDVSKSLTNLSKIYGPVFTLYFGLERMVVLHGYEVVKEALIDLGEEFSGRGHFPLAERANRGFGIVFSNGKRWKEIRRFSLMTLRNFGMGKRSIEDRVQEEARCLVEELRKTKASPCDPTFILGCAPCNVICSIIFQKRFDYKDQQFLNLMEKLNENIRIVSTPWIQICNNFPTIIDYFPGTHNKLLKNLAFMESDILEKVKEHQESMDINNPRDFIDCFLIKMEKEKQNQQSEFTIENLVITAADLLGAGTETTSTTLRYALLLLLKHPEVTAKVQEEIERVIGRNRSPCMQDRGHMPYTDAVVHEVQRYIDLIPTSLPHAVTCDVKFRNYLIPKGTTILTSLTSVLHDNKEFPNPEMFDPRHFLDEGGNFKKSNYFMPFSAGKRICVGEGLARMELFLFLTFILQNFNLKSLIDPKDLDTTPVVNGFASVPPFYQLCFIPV

Homo sapiens = organism: Homo sapiens; assay: Channel blockade of human ERG G601S mutant expressed in mammalian expression system assessed as effect on surface expression of channel at 1 to 30 uM by HERG-Lite assay; settings: dose microM 1-30; outline: as §3
Cytochrome P450 3A4 = Cytochrome P450 3A4 (Homo sapiens, UniProt P08684); assay: Inhibition of CYP3A4 in human liver microsomes using isoform-specific probe substrates preincubated for 5 mins followed by NADPH addition by LC-MS/MS analysis; type: ADME; outline: as §4
Cytochrome P450 3A4, sequence (P08684 whole entry, canonical isoform): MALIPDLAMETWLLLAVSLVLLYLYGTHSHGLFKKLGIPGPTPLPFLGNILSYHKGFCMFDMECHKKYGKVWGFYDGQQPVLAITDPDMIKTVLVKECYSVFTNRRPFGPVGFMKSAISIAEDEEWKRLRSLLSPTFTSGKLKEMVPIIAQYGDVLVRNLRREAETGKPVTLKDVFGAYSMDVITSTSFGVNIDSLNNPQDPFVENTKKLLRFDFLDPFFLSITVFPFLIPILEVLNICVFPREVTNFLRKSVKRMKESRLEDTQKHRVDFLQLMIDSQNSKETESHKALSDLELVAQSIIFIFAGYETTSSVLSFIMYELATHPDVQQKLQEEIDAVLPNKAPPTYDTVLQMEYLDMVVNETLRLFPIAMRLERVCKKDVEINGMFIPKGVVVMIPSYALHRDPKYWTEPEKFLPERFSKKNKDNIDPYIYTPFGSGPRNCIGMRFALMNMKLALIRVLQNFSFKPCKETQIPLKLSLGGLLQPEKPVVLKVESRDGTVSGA

| SMILES | IC50 (A2780) [µM] | IC50 [1] [µM] | IC50 [3] [µM] | EC50 (PC-3) [µM] | EC50 (SK-OV-3) [µM] | also measured |
| --- | --- | --- | --- | --- | --- | --- |
| Cc1cc(N)ncc1-c1nc(Oc2ccc(C(=O)N(C)C)cc2)nc(N2CCOCC2)n1 | > 10 | > 10 |  |  |  |  |
| CN(C)C(=O)c1ccc(Oc2nc(-c3cccc(O)c3)nc(N3CCOCC3)n2)cc1 | 0.09 | 0.01 |  |  |  | Drug uptake [2]: Not Active |
| Cc1nc(N)ccc1-c1nc(Oc2ccc(C(=O)N(C)C)cc2)nc(N2CCOCC2)n1 | > 10 | 3.4 |  |  |  |  |
| CN(C)C(=O)c1ccc(Oc2nc(-c3cccc4[nH]ncc34)nc(N3CCOCC3)n2)cc1 | 0.52 |  | 1.35 | 1.97 | 0.52 | remaining at 2 h, 10 µM [4]: 100%; AUC [5]: 5.25 µM·h; remaining at 2 h, 10 µM [6]: 45%; remaining at 2 h, 10 µM [7]: 83% |
| CN(C)C(=O)c1ccc(Oc2nc(-c3cccc4[nH]ccc34)nc(N3CCOCC3)n2)cc1 | 0.9 | 0.56 |  |  |  |  |
| CN(C)C(=O)c1ccc(Oc2nc(-c3ccc(N)nc3)nc(N3CCOCC3)n2)cc1 | 0.2 | 0.21 | 0.2 | 0.28 | 0.21 | inhibition (INH) [8]: Not Active; IC50 [9]: > 1 µM; IC50 (Cytochrome P450 2D6): > 10 µM; remaining at 2 h, 10 µM [4]: 93%; Tmax [10]: 1.4 h; Cmax [11]: 2.01 µM; half-life [12]: 2.7 h; IC50 (Cytochrome P450 2C19): > 10 µM; AUC [5]: 10.9 µM·h; remaining at 2 h, 10 µM [6]: 102%; Activity (Homo sapiens): Active; remaining at 2 h, 10 µM [7]: 93%; IC50 (Cytochrome P450 3A4): > 10 µM |
| CN(C)C(=O)c1ccc(Oc2nc(-c3cnc(N)[nH]3)nc(N3CCOCC3)n2)cc1 | 2.36 | 0.9 |  |  |  |  |
| CN(C)C(=O)c1ccc(Oc2nc(-c3cnc(N)nc3)nc(N3CCOCC3)n2)cc1 | 0.56 | 0.27 | 0.96 | 0.8 | 0.22 |  |
| CN(C)C(=O)c1ccc(Oc2nc(-c3cccc4[nH]nnc34)nc(N3CCOCC3)n2)cc1 | > 10 | > 10 |  |  |  |  |
| CN(C)C(=O)c1ccc(Oc2nc(-c3ccnc4[nH]ccc34)nc(N3CCOCC3)n2)cc1 | 0.37 | 0.08 | 0.22 | 0.3 | 0.37 | inhibition (INH) [8]: Not Active; IC50 [9]: > 10 µM; IC50 (Cytochrome P450 2D6): > 10 µM; remaining at 2 h, 10 µM [4]: 92%; Tmax [10]: 1 h; Cmax [11]: 3.08 µM; half-life [12]: 2.8 h; IC50 (Cytochrome P450 2C19): > 10 µM; AUC [5]: 16.8 µM·h; remaining at 2 h, 10 µM [6]: 68%; Activity (Homo sapiens): Active; remaining at 2 h, 10 µM [7]: 77%; IC50 (Cytochrome P450 3A4): > 10 µM |
| Cc1cc(-c2nc(Oc3ccc(C(=O)N(C)C)cc3)nc(N3CCOCC3)n2)cnc1N | 1.5 | 0.46 |  |  |  |  |
| Cc1nc(N)sc1-c1nc(Oc2ccc(C(=O)N(C)C)cc2)nc(N2CCOCC2)n1 | 1.1 | 0.14 |  |  |  |  |
